Measurements as given in ChEMBL document CHEMBL3739335, “Phosphonooxymethyl Prodrug of Triptolide: Synthesis, Physicochemical Characterization, and Efficacy in Human Colon Adenocarcinoma and Ovarian Cancer Xenografts” (J Med Chem, 2015).
The source made the active and inactive calls. The rule behind the calls is not given here.

Tests used:
[1] = test system: A2780; experiment: Antitumor activity against human A2780 cells xenografted in athymic nude mouse at 0.6 to 0.9 mg/kg, ip and po administered for 30 days; assay type: functional, organism-based
Summary of the method: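 Female athymic nude mice, 7–9 weeks, implanted s.c. on right or left flank with 2.5 × 10^6 A2780 cells (ECACC, mycoplasma/rodent-pathogen tested) in 50% Matrigel/50% RPMI 1640; randomized at mean tumor 188 mm3, 10/group. Dosed daily for 30 days IP or by oral gavage in USP saline, 0.2 mL. Tumor volume by caliper (L × W2/2), tumor weight at necropsy, survival, body weight.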

[2] = Chemical stability of the compound in buffer assessed as compound remaining at pH 7.4 after 4 hrs by HPLC analysis; assay type: physicochemical; conditions: read-out: Stability
[3] = Chemical stability of the compound in buffer assessed as compound remaining at pH 6 after 24 hrs by HPLC analysis; assay type: physicochemical; conditions: read-out: Stability
[4] = Chemical stability of the compound in buffer assessed as compound remaining at pH 7.4 after 24 hrs by HPLC analysis; assay type: physicochemical; conditions: read-out: Stability
[5] = Stability of the compound in simulated gastric fluid assessed as compound remaining after 1 hr by HPLC analysis
[6] = Stability of the compound in simulated intestinal fluid assessed as compound remaining at pH 7.5 after 1 hr by HPLC analysis; assay type: ADME; conditions: read-out: Stability
Summary of the method: (§1)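 Drug incubated in simulated gastric fluid or simulated intestinal fluid and sampled at 0, 1, 2, 4, 8 and 24 h. Percent remaining was measured by reversed-phase C18 HPLC with photodiode-array detection, using a 20-min gradient of 10–70% acetonitrile against 10 mM sodium phosphate buffer at pH 7.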

[7] = Chemical stability of the compound in buffer assessed as compound remaining at pH 6 after 4 hrs by HPLC analysis; assay type: physicochemical; conditions: read-out: Stability
[8] = Chemical stability of the compound in buffer assessed as compound remaining at pH 2 after 4 hrs by HPLC analysis; assay type: physicochemical; conditions: read-out: Stability
[9] = Chemical stability of the compound in buffer assessed as compound remaining at pH 7.4 after 1 hr by HPLC analysis; assay type: physicochemical; conditions: read-out: Stability
[10] = Chemical stability of the compound in buffer assessed as compound remaining at pH 2 after 24 hrs by HPLC analysis; assay type: physicochemical; conditions: read-out: Stability
[11] = Chemical stability of the compound in buffer assessed as pseudo-first-order rate constant at 40 degC at pH 7.4 by Arrhenius plot analysis; assay type: physicochemical
[12] = Chemical stability of the compound in buffer assessed as pseudo-first-order rate constant at 25 degC at pH 7.4 by Arrhenius plot analysis; assay type: physicochemical
Summary of the method: (§2)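 Pseudo-first-order kobsd at each temperature was fitted to an Arrhenius plot, which was extrapolated to 25 and 4 °C. t1/2 and t90 (time for 10% loss) were calculated from the extrapolated kobsd.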

[13] = Chemical stability of the compound in buffer assessed as pseudo-first-order rate constant at 4 degC at pH 7.4 by Arrhenius plot analysis; assay type: physicochemical; summary of the method: as §2
[14] = Stability of the compound in simulated intestinal fluid assessed as compound remaining at pH 7.5 after 8 hrs by HPLC analysis; assay type: ADME; conditions: read-out: Stability; summary of the method: as §1
[15] = Stability of the compound in simulated gastric fluid assessed as compound remaining after 2 hrs by HPLC analysis
[16] = Half life of the compound in buffer at 25 degC at pH 7.4; assay type: ADME; summary of the method: as §2
[17] = Chemical stability of the compound in buffer assessed as compound remaining at pH 1 after 8 hrs by HPLC analysis; assay type: physicochemical; conditions: read-out: Stability
[18] = test system: Mus musculus; experiment: Toxicity in athymic nude mouse xenografted with human HT-29 cells assessed as skin irritation at 0.9 mg/kg, ip administered 14 days measured post last dose; assay type: organism-based; conditions: in vivo, 336 h
[19] = Shelf life of the compound in buffer assessed as time for 10% loss of compound at 25 degC at pH 7.4; assay type: physicochemical; summary of the method: as §2
[20] = Chemical stability of the compound in buffer assessed as pseudo-first-order rate constant at 60 degC at pH 7.4 by Arrhenius plot analysis; assay type: physicochemical
[21] = Chemical stability of the compound in buffer assessed as compound remaining at pH 7.4 after 8 hrs by HPLC analysis; assay type: physicochemical; conditions: read-out: Stability
[22] = test system: Mus musculus; experiment: Toxicity in athymic nude mouse xenografted with human HT-29 cells assessed as weight gain at 0.9 mg/kg, ip administered 14 days measured post last dose; assay type: organism-based; conditions: in vivo, 336 h
Summary of the method: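 Female athymic nude mice, 7–9 weeks old, received 1.74 × 10^6 HT-29 cells subcutaneously in the right flank in 50% Matrigel/McCoy's 5A. Randomized at 110 mm3, 10 per group. Intraperitoneal dosing in USP saline (0.2 mL) over a 28-day period on the stated schedule. Body weights were taken twice weekly; clinical signs and survival were recorded.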

[23] = Chemical stability of the compound in buffer assessed as pseudo-first-order rate constant at 70 degC at pH 7.4 by Arrhenius plot analysis; assay type: physicochemical
[24] = test system: Mus musculus; experiment: Toxicity in athymic nude mouse xenografted with human A2780 cells assessed as survival at 0.6 to 0.9 mg/kg, ip administered for 30 days; assay type: organism-based; conditions: in vivo, 720 h
Summary of the method: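 Female athymic nude mice, 7–9 weeks old, carried subcutaneous flank A2780 xenografts (2.5 × 10^6 cells in 50% Matrigel). Randomized at 188 mm3 mean tumor volume, 10 per group. Daily intraperitoneal dosing in USP saline (0.2 mL) for 30 days, based on group-mean weight. Survival and clinical signs were monitored.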

[25] = test system: Mus musculus; experiment: Toxicity in athymic nude mouse xenografted with human A2780 cells assessed as moribund condition at 1.2 mg/kg, po administered for 30 days; assay type: organism-based; conditions: in vivo, 720 h
Summary of the method: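 Female athymic nude mice, 7–9 weeks old, received 2.5 × 10^6 A2780 cells subcutaneously in the flank in 50% Matrigel/RPMI 1640. Mice were randomized at a mean tumor volume of 188 mm3, 10 per group. Daily oral gavage in USP saline (0.2 mL) for 30 days, dosed on group-mean body weight. Clinical signs, survival and body weights were recorded.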

[26] = Aqueous solubility of the compound in Tris buffer at pH 7.4 at room temperature by HPLC analysis; assay type: physicochemical
Summary of the method: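 About 5 mg solid was added to Tris buffer pH 7.4 in triplicate to saturation, then sonicated and vortexed. Samples were shaken at 25 °C for 24 h. Excess solid was removed by centrifugation and filtration, and the diluted filtrate was quantified by reverse-phase C18 HPLC with photodiode array detection, using an acetonitrile/10 mM sodium phosphate pH 7 gradient.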

[27] = Stability of the compound in simulated intestinal fluid assessed as compound remaining at pH 7.5 after 4 hrs by HPLC analysis; assay type: ADME; conditions: read-out: Stability; summary of the method: as §1
[28] = Chemical stability of the compound in buffer assessed as compound remaining at pH 1 after 4 hrs by HPLC analysis; assay type: physicochemical; conditions: read-out: Stability
[29] = test system: HT-29; experiment: Antitumor activity against human HT-29 cells xenografted in athymic nude mouse at 0.9 mg/kg, ip qd administered for 4 weeks; assay type: functional, organism-based
Summary of the method: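 Female athymic nude mice, 7–9 weeks, implanted s.c. on right flank with 1.74 × 10^6 HT-29 cells (ATCC, mycoplasma/rodent-pathogen tested) in 50% Matrigel/50% McCoy's 5A; randomized at mean tumor 110 mm3, 10/group. IP dosing in USP saline, 0.2 mL, over a 28-day treatment period. Tumor volume by caliper (L × W2/2) at least twice weekly, tumor weight at necropsy, survival, body weight.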

With `CC(C)[C@]12O[C@H]1[C@@H]1O[C@]13[C@]1(O[C@H]1C[C@H]1C4=C(CC[C@@]13C)C(=O)OC4)[C@@H]2OCOP(=O)([O-])[O-].[Na+].[Na+]` [MINNELIDE] the Activity [1] was “Active”, the remaining at 4 h [2] was 100% and the remaining at 24 h [3] was 99%. The remaining at 24 h [4] was 100%, the remaining at 1 h [5] was 93% and the remaining at 1 h [6] was 100%. It also gave a remaining at 4 h [7] of 100%, a remaining at 4 h [8] of 95% and a remaining at 1 h [9] of 100%. The remaining at 24 h [10] was 83%, the K [11] was 0.000494 h⁻¹ and the K [12] was 8.6 ×10⁻⁵ /hr. The K [13] was 6.5 ×10⁻⁶ /hr, the remaining at 8 h [14] was 99% and the remaining at 2 h [15] was 85%. The t1/2 [16] was 0.92 yr, the remaining at 8 h [17] was 39% and the Activity [18] was “Toxic”. The Time [19] was 0.14 yr, the K [20] was 0.002482 h⁻¹ and the remaining at 8 h [21] was 100%. The Activity [22] was “Toxic”, the K [23] was 0.008659 h⁻¹ and the Activity [24] was “Non-toxic”. The Activity [25] was “Toxic”, the solubility [26] was 61 mg/mL and the remaining at 4 h [27] was 100%. The remaining at 4 h [28] was 62% and the Activity [29] was “Active”.
